Data taken from ChEMBL document CHEMBL4346654 (Eur J Med Chem, 2019).
In brackets after ≈: the same amount, converted by molar mass.

Experiments:
[1] = system: Moraxella catarrhalis; test: Bactericidal activity against erythromycin-susceptible Moraxella catarrhalis 13L332 pretreated followed by subculture in absence of compound measured after 24 hrs; type: functional
Outline: (§1)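 Isolates were identified by 16S rDNA sequencing. MIC was determined by CLSI-recommended two-fold broth dilution. For MBC, samples from 1–8 fold MIC were transferred to culture medium and subcultured for 24 h without antibiotic.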

[2] = MRT in Sprague-Dawley rat at 20 mg/kg, po after 0.25 to 24 hrs by LC-MS/MS analysis; type: ADME, organism-based; settings: in vivo
Outline: (§2)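 Male SD rats were given a single 20 mg/Kg oral dose. Blood was sampled at 0.25, 0.5, 1, 2, 4, 6, 8 and 24 h and centrifuged at 2500 g for 5 min at 4 °C. Drug levels were quantified by LC-MS/MS. t1/2, Cmax, Tmax, CL, MRT and AUC were calculated from the concentration–time data.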

[3] = system: Streptococcus pneumoniae; test: Bactericidal activity against penicillin-susceptible Streptococcus pneumoniae PU 09 expressing mef gene pretreated followed by subculture in absence of compound measured after 24 hrs; type: functional; outline: as §1
[4] = system: Streptococcus pneumoniae; test: Bactericidal activity against Streptococcus pneumoniae 07P390 expressing constitutive ermB gene pretreated followed by subculture in absence of compound measured after 24 hrs; type: functional; outline: as §1
[5] = Cmax in Sprague-Dawley rat at 20 mg/kg, po after 0.25 to 24 hrs by LC-MS/MS analysis; type: ADME, organism-based; set-up: dose 20 mg/kg, route oral; settings: in vivo; outline: as §2
[6] = system: Haemophilus influenzae; test: Selectivity ratio of MBC to MIC for azithromycin-susceptible Haemophilus influenzae ATCC 49247; type: functional; outline: as §1
[7] = system: Staphylococcus aureus; test: Bactericidal activity against MLS-resistant Staphylococcus aureus PU 20 expressing constitutive ermC gene pretreated followed by subculture in absence of compound measured after 24 hrs; type: functional
Outline: (§3)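 MBC assay. Following MIC determination by CLSI standard two-fold broth dilution, samples at 1–8 fold MIC were transferred to fresh culture medium. They were subcultured for 24 h without antibiotic. Isolates were identified by 16S rDNA sequencing. S. aureus ATCC 29213 was used as a control strain.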

[8] = system: Streptococcus pyogenes; test: Selectivity ratio of MBC to MIC for MLS-resistant Streptococcus pyogenes 01-968 expressing inducible ermB gene; type: functional
Outline: (§4)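 MBC/MIC ratio. MIC was measured by CLSI standard two-fold broth dilution. MBC was measured by transferring samples at 1–8 fold MIC to culture medium and subculturing for 24 h without antibiotic. Isolates were identified by 16S rDNA sequencing.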

[9] = Tmax in Sprague-Dawley rat at 20 mg/kg, po after 0.25 to 24 hrs by LC-MS/MS analysis; type: ADME, organism-based; settings: in vivo; outline: as §2
[10] = Ratio of test compound MRT to telithromycin MRT in Sprague-Dawley rat at 20 mg/kg, po after 0.25 to 24 hrs by LC-MS/MS analysis; type: ADME, organism-based; settings: in vivo
[11] = system: Streptococcus pneumoniae; test: Antibacterial activity against Streptococcus pneumoniae 07P390 expressing constitutive ermB gene assessed as reduction in microbial growth by CLSI based two-fold broth dilution method; type: functional
[12] = Systemic plasma clearance in Sprague-Dawley rat at 20 mg/kg, po after 0.25 to 24 hrs by LC-MS/MS analysis; type: ADME, organism-based; outline: as §2
[13] = system: Streptococcus pyogenes; test: Antibacterial activity against MLS-resistant Streptococcus pyogenes 12-206 expressing constitutive ermA gene assessed as reduction in microbial growth by CLSI based two-fold broth dilution method; type: functional
[14] = system: Haemophilus influenzae; test: Bactericidal activity against azithromycin-susceptible Haemophilus influenzae ATCC 49247 pretreated followed by subculture in absence of compound measured after 24 hrs; type: functional; outline: as §1
[15] = system: Rattus norvegicus; test: Ratio of test compound half life to telithromycin half life in Sprague-Dawley rat at 20 mg/kg, po after 0.25 to 24 hrs by LC-MS/MS analysis; type: ADME, organism-based; settings: in vivo
[16] = system: Streptococcus pyogenes; test: Antibacterial activity against Streptococcus pyogenes 12-207 expressing mef gene assessed as reduction in microbial growth by CLSI based two-fold broth dilution method; type: functional
[17] = system: Streptococcus pneumoniae; test: Selectivity ratio of MBC to MIC for penicillin-susceptible Streptococcus pneumoniae PU 09 expressing mef gene; type: functional; outline: as §1
[18] = system: Streptococcus pyogenes; test: Selectivity ratio of MBC to MIC for MLS-resistant Streptococcus pyogenes 12-206 expressing constitutive ermA gene; type: functional; outline: as §4
[19] = AUC (0 to t) in Sprague-Dawley rat at 20 mg/kg, po after 0.25 to 24 hrs by LC-MS/MS analysis; type: ADME, organism-based; set-up: time upper 24 hr, dose 20 mg/kg, time lower 0.25 hr, route oral; settings: in vivo; outline: as §2
[20] = system: Streptococcus pneumoniae; test: Selectivity ratio of MBC to MIC for Streptococcus pneumoniae 07P390 expressing constitutive ermB gene; type: functional; outline: as §1
[21] = system: Staphylococcus aureus; test: Selectivity ratio of MBC to MIC for MLS/methicillin-resistant Staphylococcus aureus PU 32 expressing inducible ermA gene; type: functional; outline: as §4
[22] = system: Moraxella catarrhalis; test: Selectivity ratio of MBC to MIC for erythromycin-susceptible Moraxella catarrhalis 13L332; type: functional; outline: as §1
[23] = system: Streptococcus pneumoniae; test: Bactericidal activity against erythromycin-susceptible Streptococcus pneumoniae ATCC49619 pretreated followed by subculture in absence of compound measured after 24 hrs; type: functional; outline: as §1
[24] = system: Streptococcus pyogenes; test: Antibacterial activity against MLS-resistant Streptococcus pyogenes 01-968 expressing inducible ermB gene assessed as reduction in microbial growth by CLSI based two-fold broth dilution method; type: functional
[25] = AUCinfinity in Sprague-Dawley rat at 20 mg/kg, po after 0.25 to 24 hrs by LC-MS/MS analysis; type: ADME, organism-based; set-up: dose 20 mg/kg, time infinity, route oral; settings: Sprague-Dawley, in vivo; outline: as §2
[26] = system: Streptococcus pyogenes; test: Bactericidal activity against MLS-resistant Streptococcus pyogenes 12-206 expressing constitutive ermA gene pretreated followed by subculture in absence of compound measured after 24 hrs; type: functional; outline: as §3
[27] = Half life in Sprague-Dawley rat at 20 mg/kg, po after 0.25 to 24 hrs by LC-MS/MS analysis; type: ADME, organism-based; settings: in vivo; outline: as §2
[28] = system: Staphylococcus aureus; test: Antibacterial activity against MLS-resistant Staphylococcus aureus PU 32 expressing inducible ermA gene assessed as reduction in microbial growth by CLSI based two-fold broth dilution method; type: functional
[29] = system: Staphylococcus aureus; test: Bactericidal activity against MLS/methicillin-resistant Staphylococcus aureus PU 32 expressing inducible ermA gene pretreated followed by subculture in absence of compound measured after 24 hrs; type: functional; outline: as §3
[30] = molecular target: Cytochrome P450 3A4 (Homo sapiens, UniProt P08684); test: Inhibition of CYP3A4 in human liver microsomes assessed as reduction in metabolite formation using midazolam as substrate incubated for 10 mins in presence of NADPH by HPLC based mass spectrometric method; type: ADME
Cytochrome P450 3A4, sequence (P08684 whole entry): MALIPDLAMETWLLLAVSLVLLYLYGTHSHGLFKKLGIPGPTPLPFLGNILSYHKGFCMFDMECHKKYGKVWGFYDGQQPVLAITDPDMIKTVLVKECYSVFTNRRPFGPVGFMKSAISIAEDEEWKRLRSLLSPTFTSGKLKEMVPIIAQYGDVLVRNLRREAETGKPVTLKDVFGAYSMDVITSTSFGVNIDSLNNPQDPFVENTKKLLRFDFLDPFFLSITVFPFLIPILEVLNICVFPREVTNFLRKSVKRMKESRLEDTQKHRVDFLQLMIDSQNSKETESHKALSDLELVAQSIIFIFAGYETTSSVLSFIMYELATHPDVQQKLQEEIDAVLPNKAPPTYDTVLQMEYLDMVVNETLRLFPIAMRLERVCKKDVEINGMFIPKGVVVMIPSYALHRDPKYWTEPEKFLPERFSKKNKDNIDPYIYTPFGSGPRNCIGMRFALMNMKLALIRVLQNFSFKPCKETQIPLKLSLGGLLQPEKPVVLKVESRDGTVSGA
Outline: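 Human liver microsome CYP3A4 with midazolam substrate in 0.1 M potassium phosphate buffer was prewarmed at 37 °C for 5 min. Compound and 25 mM NADPH solution (stock) were added, then incubated at 37 °C for 10 min. Ketoconazole served as the positive inhibitor. Metabolite was measured by UPLC–triple quadrupole MS as the metabolite/internal standard peak area ratio, and IC50 was derived by curve fitting.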

[31] = system: Streptococcus pneumoniae; test: Antibacterial activity against penicillin-susceptible Streptococcus pneumoniae PU 09 expressing mef gene assessed as reduction in microbial growth by CLSI based two-fold broth dilution method; type: functional
[32] = system: Haemophilus influenzae; test: Antibacterial activity against azithromycin-susceptible Haemophilus influenzae ATCC 49247 assessed as reduction in microbial growth by CLSI based two-fold broth dilution method; type: functional
[33] = system: Streptococcus pyogenes; test: Bactericidal activity against MLS-resistant Streptococcus pyogenes 01-968 expressing inducible ermB gene pretreated followed by subculture in absence of compound measured after 24 hrs; type: functional; outline: as §3
[34] = system: Streptococcus pneumoniae; test: Antibacterial activity against erythromycin-susceptible Streptococcus pneumoniae ATCC49619 assessed as reduction in microbial growth by CLSI based two-fold broth dilution method; type: functional
[35] = system: Staphylococcus aureus; test: Antibacterial activity against MLS-resistant Staphylococcus aureus PU 20 expressing constitutive ermC gene assessed as reduction in microbial growth by CLSI based two-fold broth dilution method; type: functional
[36] = system: Moraxella catarrhalis; test: Antibacterial activity against erythromycin-susceptible Moraxella catarrhalis 13L332 assessed as reduction in microbial growth by CLSI based two-fold broth dilution method; type: functional
[37] = system: Streptococcus pyogenes; test: Selectivity ratio of MBC to MIC for Streptococcus pyogenes 12-207 expressing mef gene; type: functional; outline: as §1
[38] = system: Streptococcus pyogenes; test: Bactericidal activity against Streptococcus pyogenes 12-207 expressing mef gene pretreated followed by subculture in absence of compound measured after 24 hrs; type: functional; outline: as §1

Row | SMILES | MBC [1] [µg/mL] | MRT [2] [h] | MBC [3] [µg/mL] | MBC [4] [µg/mL] | Cmax [5] [ng/mL] | Selectivity ratio [6] | Selectivity ratio [8] | Tmax [9] [h] | Ratio [10] | MIC [11] [µg/mL] | CL/F [12] [mL/min/kg] | MIC [13] [µg/mL] | MBC [14] [µg/mL] | Ratio [15] | MIC [16] [µg/mL] | Selectivity ratio [17] | Selectivity ratio [18] | AUC(0-t) [19] [ng·h/mL] | Selectivity ratio [20] | Selectivity ratio [21] | other results
1 | CC[C@H]1OC(=O)[C@@](C)(F)C(=O)[C@H](C)[C@@H](O[C@@H]2O[C@H](C)C[C@H](N(C)C)[C@H]2O)[C@](C)(OC)C[C@@H](C)/C(=N\OCC#Cc2ccc3c(c2)c(=O)c(C(N)=O)cn3CC)[C@H](C)[C@H]2OC(=O)O[C@@]21C | 32 (≈ 35.6 µM) | 8.53 | 0.5 (≈ 0.556 µM) | > 1 | 43.5 | 2 | >8 | 7 | 2.3 to 2.6 | 0.125 | 1190 | 0.125 | 32 (≈ 35.6 µM) | 2.5 to 3.6 | 0.125 | 2 | >8 | 228 | >8 | 8 | MBC [7]: > 256 µg/mL; Selectivity ratio [22]: 8; MBC [23]: ≤ 0.008 µg/mL; MIC [24]: ≤ 0.002 µg/mL; AUC(0-inf) [25]: 281 ng·h/mL; MBC [26]: > 1 µg/mL; half-life [27]: 3.2 h; MIC [28]: 1 µg/mL; MBC [29]: 8 µg/mL (≈ 8.9 µM); IC50 [30]: 7.32 µM; MIC [31]: 0.25 µg/mL; MIC [32]: 16 µg/mL; MBC [33]: > 0.016 µg/mL; MIC [34]: ≤ 0.008 µg/mL; MIC [35]: 128 µg/mL; MIC [36]: 4 µg/mL; Selectivity ratio [37]: 4; MBC [38]: 0.5 µg/mL (≈ 0.556 µM)
2 | CC[C@H]1OC(=O)[C@@](C)(F)C(=O)[C@H](C)[C@@H](O[C@@H]2O[C@H](C)C[C@H](N(C)C)[C@H]2O)[C@](C)(OC/C=C/c2ccc3c(c2)c(=O)c(C(N)=O)cn3C2CC2)C[C@@H](C)/C(=N\OC)[C@H](C)[C@H]2OC(=O)O[C@@]21C | 4 (≈ 4.38 µM) | 8.32 | 0.5 (≈ 0.548 µM) | > 0.062 | 369 | 2 | >8 | 6.67 | 2.3 to 2.6 | ≤ 0.008 | 80.8 | 0.016 | 32 (≈ 35 µM) | 2.5 to 3.6 | 0.062 | 1 | >8 | 4600 | >8 | >8 | Selectivity ratio [22]: 8; MBC [23]: ≤ 0.008 µg/mL; MIC [24]: ≤ 0.002 µg/mL; AUC(0-inf) [25]: 4770 ng·h/mL; MBC [26]: > 0.125 µg/mL; half-life [27]: 4.34 h; MIC [28]: 0.25 µg/mL; MBC [29]: > 2 µg/mL; IC50 [30]: 14.9 µM; MIC [31]: 0.5 µg/mL; MIC [32]: 16 µg/mL; MBC [33]: > 0.016 µg/mL; MIC [34]: ≤ 0.008 µg/mL; MIC [35]: > 256 µg/mL; MIC [36]: 0.5 µg/mL; Selectivity ratio [37]: 2; MBC [38]: 0.125 µg/mL (≈ 0.137 µM)
